Screens: PubChem, several laboratories
Most compounds without a hit are left out; they make up all but 4.2% or so of the library.
ANO1 block – mouse TMEM16A channel inhibition, primary screen. Q8BHY3. AID 588511. 1.2% of 310,000 active. HEK293 TMEM16A/YFP iodide influx fluorescence, ionomycin. normalized B-score (activity score, 25-100; higher = stronger inhibition) at 10 µM;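 active = ratio plate-corrected score three or more library SD toward inhibition, starting fluorescence score within five deviations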;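 note: score derived from kinetic fluorescence span divided by baseline fluorescence per well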
Lipid droplet – hepatic lipid droplet formation modulation | 0.4% of 240,000 active | AML12 mouse hepatocytes, oleate lipid droplets, BODIPY imaging | inhibition, % at 6.5 µM;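 active = lipid droplet intensity inhibited by at least 50%, with more than 500 cells counted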
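Assay system: AML12 hepatocytes (mouse) / Also added: 100 µM oleic acid challenge / Times: overnight treatment with compound plus oleate / Detection: high-content imaging of BODIPY-stained droplets and DAPI nuclei / Evaluation: % inhibition of lipid droplet signal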
UPR CHOP act – apoptotic UPR (CHOP) activation | activation, % at 10 µM | 0.34% of 330,000 active | AID 449763 | CHO-CHOP luciferase reporter, luminescence; percent of tunicamycin response over DMSO baseline;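 active = at 10 µM dose, activation of 40% or more, normalized to positive control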;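 note: 100% = tunicamycin at 10 µg/mL and 0% = DMSO alone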
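Dosing – one dose, 10 µM in 0.5% DMSO · System – CHO-CHOP cells, stable luciferase reporter of PERK-eIF2a-CHOP signalling · Input – 500 cells/well · Control set – tunicamycin 10 µg/mL final as positive, DMSO-only wells as negative · Timing – 6 h compound treatment, 37 °C · Measure – % activation vs tunicamycin · Technique – luminescence read with Steady-Glo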
TMEM16A act – activates or potentiates the mouse TMEM16A chloride channel. B-score at 10 µM. HEK293 TMEM16A/YFP-H148Q/I152L, iodide quench fluorescence; stronger effect = lower value. 0.3% of 340,000 active. Q8BHY3;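 active = fluorescence-ratio B-score plate-corrected deviation score at least 3 library SD below zero, with starting fluorescence score within 5 deviations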;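 note: channel opened by trigger with iodide after compound preincubation; score built on the fluorescence ratio of max minus min over baseline; more negative score means more quench and so TMEM16A activation or potentiation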
XBP1 UPR activ – activators of adaptive arm of unfolded protein response (XBP1); CHO-XBP1 luciferase reporter, IRE1-XBP1 UPR activation, luminescence; percent of tunicamycin response, DMSO as zero; 0.33% of 330,000 active; activation, % at 20 µM;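 active = versus positive control, 20 µM dose yields 30% or more activation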;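 note: 100% = tunicamycin at 10 µg/mL and 0% = DMSO only wells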
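Material: IRE1-XBP1 luciferase reporter CHO line / Quantity: one thousand reporter cells per well / Buffer or medium: F12 with 10% serum / Compound: 20 µM single concentration, DMSO 1% / Times: 6 h treatment, 37 °C / Detection: Steady-Glo luciferase glow luminescence, 10 min after reagent addition / Benchmarks: tunicamycin high, DMSO low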
CHOP inhibitor – blocks CHOP induction under ER stress; CHO-K1 CHOP-promoter luciferase, tunicamycin-induced, 15-18 h; 3.8% of 220,000 active; AID 2732; inhibition, % at 10 µM;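 active = compounds that reduced the stress-induced luciferase reporter signal by more than about 70% of percent inhibition, limit read from the data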;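 note: 0% = tunicamycin plus vehicle and 100% = wells without tunicamycin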
TMEM16A reconf – reconfirmed blocker of mouse TMEM16A calcium-activated chloride channel; shares compounds with ANO1 block; HEK293 TMEM16A/YFP-H148Q, iodide quench fluorescence; ionomycin added to raise cell calcium; inhibition, % at 10 µM; 39% of 2,300 active; AID 652189;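 active = mean duplicate percent inhibition, scaled so buffer wells are 0 and the reference blocker 100, over three buffer SD above buffer mean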
HEK293 Ca mobil – counter-screen for TMEM16A inhibitors: effect on calcium mobilization. calcium response (% of ionomycin), % at 10 µM. shares compounds with ANO1 block. AID 652231. TMEM16A/YFP HEK293, Fluo4 calcium mobilization. 2% of 2,300 active;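 active = duplicate-averaged calcium signal over 20% of the ionomycin maximum, relative to buffer baseline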;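 note: each well's signal is peak minus trough fluorescence divided by its pre-addition baseline; 0% = buffer wells and 100% = ionomycin wells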
Parental YFP cnt – acts in parental YFP-HEK293 cells lacking TMEM16A, counter-screen | shares compounds with ANO1 block | YFP ratio F(max-min)/F0 at 10 µM | 2,300 tested, under 10 active | AID 652233 | iodide YFP quench, ionomycin;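 active = yellow fluorescent protein signal ratio exceeding the buffer control mean by over 5 SD of those controls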;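 note: ratio is mean of duplicate wells from kinetic YFP trace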
ClC-1 inh – selectivity of TMEM16A inhibitors: inhibition of rat ClC-1 chloride channel; ratio percent, % at 10 µM; AID 652236; CHO ClC-1-YFP, iodide influx fluorescence quench; iodide control reads 0, buffer control 100; shares compounds with ANO1 block; 2,300 tested, under 10 active;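 active = duplicate-mean ratio percent above the mean of iodide-only control wells, which defines zero, plus 5 of their SD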;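 note: higher percent means stronger block of ClC-1 iodide influx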
Target sequence (P35524 whole entry, looked up): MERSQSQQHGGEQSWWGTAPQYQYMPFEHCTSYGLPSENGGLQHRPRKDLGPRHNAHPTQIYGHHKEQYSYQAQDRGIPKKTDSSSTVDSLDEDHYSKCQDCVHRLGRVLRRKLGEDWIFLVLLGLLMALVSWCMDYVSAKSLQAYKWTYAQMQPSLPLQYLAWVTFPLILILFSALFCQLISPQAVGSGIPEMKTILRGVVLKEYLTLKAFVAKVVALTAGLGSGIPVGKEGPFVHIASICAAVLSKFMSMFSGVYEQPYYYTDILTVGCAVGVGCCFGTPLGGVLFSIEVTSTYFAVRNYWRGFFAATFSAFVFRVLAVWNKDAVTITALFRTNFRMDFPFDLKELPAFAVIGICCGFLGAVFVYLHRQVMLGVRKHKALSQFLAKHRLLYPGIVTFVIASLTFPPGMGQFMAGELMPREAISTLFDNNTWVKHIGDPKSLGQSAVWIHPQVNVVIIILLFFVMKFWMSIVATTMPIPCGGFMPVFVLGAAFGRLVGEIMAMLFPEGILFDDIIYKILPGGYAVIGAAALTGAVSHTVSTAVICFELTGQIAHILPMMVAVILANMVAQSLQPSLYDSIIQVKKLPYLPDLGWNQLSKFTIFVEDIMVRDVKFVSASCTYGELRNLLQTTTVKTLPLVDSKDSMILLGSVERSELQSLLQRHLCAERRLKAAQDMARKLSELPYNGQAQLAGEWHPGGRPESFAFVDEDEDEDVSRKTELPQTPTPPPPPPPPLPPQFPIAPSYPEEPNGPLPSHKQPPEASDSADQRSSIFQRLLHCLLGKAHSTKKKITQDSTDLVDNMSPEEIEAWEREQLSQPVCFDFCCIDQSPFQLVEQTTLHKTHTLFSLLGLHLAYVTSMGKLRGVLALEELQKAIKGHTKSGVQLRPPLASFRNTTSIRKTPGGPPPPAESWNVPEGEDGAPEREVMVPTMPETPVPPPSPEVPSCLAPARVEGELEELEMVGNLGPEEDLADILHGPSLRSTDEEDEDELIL
Active calls of the source: *.

How did CSc1cccc(NC(=O)/C=C/c2ccc(Cl)cc2)c1 do in these assays?
ANO1 block: 100*; UPR CHOP act: 6; TMEM16A act: inactive; XBP1 UPR activ: 2; CHOP inhibitor: 48; TMEM16A reconf: 62%*; HEK293 Ca mobil: inactive; Parental YFP cnt: -1; ClC-1 inh: -8

What do the screens show for `Cc1cc(OCC(=O)Nc2ccncc2)ccc1Cl`?
ANO1 block: 25*; Lipid droplet: -4; UPR CHOP act: 1; TMEM16A act: inactive; XBP1 UPR activ: -3; TMEM16A reconf: 27%*; HEK293 Ca mobil: inactive; Parental YFP cnt: -0.94; ClC-1 inh: -15

How did Cc1nc(N)c(C#N)c(-c2ccccc2)c1C do in these assays?
ANO1 block: inactive; UPR CHOP act: -3; TMEM16A act: inactive; XBP1 UPR activ: 0; CHOP inhibitor: 22

How did CCn1c(CNc2ccc(Cl)cc2)nnc1SCC(=O)OC1CCCCC1 do in these assays?
ANO1 block: 100*; Lipid droplet: -33; UPR CHOP act: 2; TMEM16A act: inactive; XBP1 UPR activ: -1; CHOP inhibitor: 31; TMEM16A reconf: 18%*; HEK293 Ca mobil: inactive; Parental YFP cnt: -1.2; ClC-1 inh: -8

Results for COc1ccc(CCNC(=O)Cc2c(Cl)cccc2Cl)cc1 ?
ANO1 block: inactive; Lipid droplet: -2; UPR CHOP act: 0; TMEM16A act: inactive; XBP1 UPR activ: -2; CHOP inhibitor: -8

How did Cc1cccc(OCC(=O)Nc2nonc2NC(=O)COc2cccc(C)c2)c1 do in these assays?
ANO1 block: inactive; UPR CHOP act: 1; TMEM16A act: inactive; XBP1 UPR activ: 3; CHOP inhibitor: -13

How did CN(C)S(=O)(=O)N1CCC(Oc2cccc(C(=O)NCCC3=CCCCC3)c2)CC1 do in these assays?
ANO1 block: 100*; Lipid droplet: 2; UPR CHOP act: 0; TMEM16A act: inactive; XBP1 UPR activ: -4; TMEM16A reconf: 22%*; HEK293 Ca mobil: inactive; Parental YFP cnt: -1.2; ClC-1 inh: -20

How did CCCCC(=O)Oc1c(S(=O)(=O)c2ccccc2)c(C)nn1C(C)(C)C do in these assays?
ANO1 block: 25*; Lipid droplet: -3; UPR CHOP act: 3; TMEM16A act: inactive; XBP1 UPR activ: -5; TMEM16A reconf: inactive; HEK293 Ca mobil: inactive; Parental YFP cnt: -0.93; ClC-1 inh: -4

What do the screens show for `Cc1cc(C(=O)N2CCCC(Nc3ccc(F)cc3)C2)c(C)o1` (stereo not given)?
ANO1 block: inactive; Lipid droplet: -18; UPR CHOP act: 1; TMEM16A act: inactive; XBP1 UPR activ: 0

How did Cc1cc(C)cc(NC(=O)C2(c3ccccc3)CC2(Cl)Cl)c1 (stereo not given) do in these assays?
ANO1 block: 25*; UPR CHOP act: -1; TMEM16A act: inactive; XBP1 UPR activ: 1; CHOP inhibitor: 49; TMEM16A reconf: inactive; HEK293 Ca mobil: inactive; Parental YFP cnt: -1.3; ClC-1 inh: -6

How did N#CC1=C(N)OC2=C(CCC/C2=C/c2ccoc2)C1c1ccoc1 (stereo not given) do in these assays?
Lipid droplet: 8; CHOP inhibitor: -26

What do the screens show for `O=C(Nc1ccc(S(=O)(=O)N2CCOCC2)cc1)c1ccc(S(=O)(=O)N2CCOCC2)cc1`?
ANO1 block: inactive; Lipid droplet: -4; UPR CHOP act: 0; TMEM16A act: inactive; XBP1 UPR activ: 1

What do the screens show for `O=C(c1ccc(-c2ccccc2)cc1)c1ccccc1C(=O)N1CCOCC1`?
ANO1 block: 100*; Lipid droplet: 0; UPR CHOP act: 1; TMEM16A act: inactive; XBP1 UPR activ: 3; CHOP inhibitor: -23; TMEM16A reconf: inactive; HEK293 Ca mobil: inactive; Parental YFP cnt: -1.2; ClC-1 inh: -10

How did Cc1[nH]nc(-c2ccc(O)cc2O)c1Oc1ccccc1 do in these assays?
ANO1 block: 100*; UPR CHOP act: 1; TMEM16A act: inactive; XBP1 UPR activ: -1; CHOP inhibitor: 20; TMEM16A reconf: 24%*; HEK293 Ca mobil: inactive; Parental YFP cnt: -1.1; ClC-1 inh: -20

What do the screens show for `CCCCNC(=O)c1sc(=S)n2c1[nH]c(=O)c1ccccc12`?
ANO1 block: 100*; UPR CHOP act: 0; TMEM16A act: inactive; XBP1 UPR activ: 0; CHOP inhibitor: 15; TMEM16A reconf: 56%*; HEK293 Ca mobil: inactive; Parental YFP cnt: -0.93; ClC-1 inh: -25

What do the screens show for `Cc1csc2nc3cc(C(N)=O)ccc3c(=O)n12`?
ANO1 block: inactive; Lipid droplet: -24; UPR CHOP act: 0; TMEM16A act: inactive; XBP1 UPR activ: -1; CHOP inhibitor: -19

What do the screens show for `COc1ccc(NC(=O)/C(C#N)=C/c2ccc(-c3ccc(Cl)c(C(=O)O)c3)o2)cc1`?
ANO1 block: inactive; Lipid droplet: 3; UPR CHOP act: 4; TMEM16A act: inactive; XBP1 UPR activ: -1

What do the screens show for `CC(=O)c1ccccc1OCc1ccc(S(=O)(=O)Cc2ccccc2)cc1`?
ANO1 block: 25*; Lipid droplet: 1; UPR CHOP act: 1; TMEM16A act: inactive; XBP1 UPR activ: -3; TMEM16A reconf: 34%*; HEK293 Ca mobil: inactive; Parental YFP cnt: -0.62; ClC-1 inh: -14

Results for C/C(=N\NC(N)=S)c1ccccc1 ?
ANO1 block: inactive; Lipid droplet: 49; UPR CHOP act: -1; TMEM16A act: inactive; XBP1 UPR activ: -2; CHOP inhibitor: 0

Results for CCOc1ccc(S(=O)(=O)N2CCN(C(=O)c3ccncc3)CC2)cc1 ?
ANO1 block: inactive; Lipid droplet: -16; UPR CHOP act: -1; TMEM16A act: inactive; XBP1 UPR activ: -4
